{"source": "paper PMC6733264", "about": "(ACS chemical biology, 2019)", "key": {"[1]": {"tested_on": "HEK293 cells transiently transfected with BRAF^WT", "experiment": "Immunoblot of MAPK signaling in transiently transfected HEK293 cells", "type": "cell-based, human", "details": "for BRAF activity (phospho-MEK1/2): 0, 10, 25, 50, 75, 100 μM for 4 hr, 48 hr post-transfection"}, "[2]": {"tested_on": "HEK293 cells transiently transfected with BRAF^G469A", "experiment": "Immunoblot of MAPK signaling in transiently transfected HEK293 cells", "type": "cell-based, human", "details": "for BRAF activity (phospho-MEK1/2): 0, 10, 25, 50, 75, 100 μM for 4 hr, 48 hr post-transfection"}, "[3]": {"tested_on": "HCT116 cells", "experiment": "WST cell viability assay", "type": "cell-based, human", "details": "concentrations up to 100 μM, 48 hr"}, "[4]": {"tested_on": "HCT-15 cells", "experiment": "WST cell viability assay", "type": "cell-based, human", "details": "concentrations up to 100 μM, 48 hr"}, "[5]": {"tested_on": "p61 BRAF^V600E in HEK293 cells", "experiment": "Immunoblot of HEK293 cells transfected with p61-BRAF^V600E", "type": "cell-based, human", "details": "increasing concentrations, 4 hr", "method_in_brief": "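HEK293 cells were transiently transfected with 6X-His/FLAG-tagged p61-BRAF V600E in pcDNA4/TO. p61 is an aberrantly spliced BRAF of about 61 kDa. Cells were exposed to increasing concentrations of the TAT-tagged test peptide for 4 hr, then lysates were immunoblotted.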"}, "[6]": {"biological_target": "full-length (FL) BRAF^WT (Homo sapiens, UniProt P15056)", "sequence (P15056 whole entry)": "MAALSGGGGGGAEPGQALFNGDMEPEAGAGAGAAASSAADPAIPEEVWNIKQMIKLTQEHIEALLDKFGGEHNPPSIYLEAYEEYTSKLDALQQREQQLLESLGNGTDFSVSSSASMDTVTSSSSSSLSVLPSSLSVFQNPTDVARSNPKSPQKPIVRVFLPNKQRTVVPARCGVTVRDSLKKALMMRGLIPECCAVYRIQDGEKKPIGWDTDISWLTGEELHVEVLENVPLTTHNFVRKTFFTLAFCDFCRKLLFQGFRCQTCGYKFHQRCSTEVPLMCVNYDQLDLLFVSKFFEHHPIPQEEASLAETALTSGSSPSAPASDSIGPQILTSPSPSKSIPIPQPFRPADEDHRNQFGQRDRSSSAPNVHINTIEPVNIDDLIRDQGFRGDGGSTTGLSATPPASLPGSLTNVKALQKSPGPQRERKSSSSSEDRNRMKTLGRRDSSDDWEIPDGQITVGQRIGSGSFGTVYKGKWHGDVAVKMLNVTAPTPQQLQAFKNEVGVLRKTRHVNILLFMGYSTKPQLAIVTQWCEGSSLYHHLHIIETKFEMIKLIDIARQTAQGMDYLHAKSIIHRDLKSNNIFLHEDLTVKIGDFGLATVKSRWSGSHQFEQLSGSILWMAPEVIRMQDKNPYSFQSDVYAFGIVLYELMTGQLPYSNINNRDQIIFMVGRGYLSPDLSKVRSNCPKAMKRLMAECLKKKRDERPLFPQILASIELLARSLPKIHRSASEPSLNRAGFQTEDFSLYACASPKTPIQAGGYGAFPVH", "experiment": "ELISA kinase assay of purified full-length BRAF, probing phosphorylated MEK", "type": "biochemical"}, "[7]": {"biological_target": "full-length (FL) BRAF^G469A (Homo sapiens, UniProt P15056, G469A)", "sequence (P15056 whole entry G469A)": "as the sequence (P15056 whole entry) above, with G469A counted along it", "experiment": "ELISA kinase assay of purified full-length BRAF, probing phosphorylated MEK", "type": "biochemical"}}, "note": "Square brackets hold non-standard residues; d marks the D form. Ends that are not written are not given here. PEG = not defined here", "data": [{"molecule": "CC(C)(C)c1nc(-c2cccc(NS(=O)(=O)c3c(F)cccc3F)c2F)c(-c2ccnc(N)n2)s1", "note": "[dabrafenib, reference compound]", "values": [{"measurement": "concentration at which dabrafenib alone acts as an inhibitor of MAPK signaling", "setting": "[1]; 0-10 μM for 1 hr, activates MAPK signaling at lower concentrations", "value": "above 10 μM"}]}, {"molecule": "GRKKRRQRRRPQ [TAT peptide, reference compound]", "values": [{"measurement": "BRAF activity (phospho-MEK1/2)", "setting": "[1]; immunoblot", "value": "no inhibition effect was observed"}, {"measurement": "BRAF activity (phospho-MEK1/2)", "setting": "[2]", "value": "no inhibition effect was observed"}, {"measurement": "cell death", "setting": "[3]", "value": "no cell death was observed"}, {"measurement": "cell death", "setting": "[4]", "value": "no cell death was observed"}]}, {"molecule": "TAT-braftide (GRKKRRQRRRPQ[PEG]TRHVNILLFM; reading uncertain; also: PEG linker between TAT and braftide)", "values": [{"measurement": "BRAF activity (phospho-MEK1/2)", "setting": "[1]; immunoblot", "value": "significantly reduced the activity of BRAF in a dose-dependent manner"}, {"measurement": "protein levels of overexpressed BRAF and endogenous MEK1", "setting": "[1]; 0-100 μM for 4 hr, immunoblot", "value": "markedly decreased in a dose-dependent manner"}, {"measurement": "paradoxical effect caused by lower doses of dabrafenib", "setting": "[1]; pre-treatment with 75 μM for 2 h, then dabrafenib 1 hr", "value": "abrogated the paradoxical effect"}, {"measurement": "BRAF activity (phospho-MEK1/2)", "setting": "[2]", "value": "significantly reduced the activity of BRAF in a dose-dependent manner"}, {"measurement": "protein levels of overexpressed BRAF and endogenous MEK1", "setting": "[2]; 0-100 μM for 4 hr", "value": "markedly decreased in a dose-dependent manner"}, {"measurement": "pMEK and pERK levels", "setting": "[5]", "value": "decrease in both pMEK and pERK levels"}]}, {"molecule": "THHVNILLFM [R/H-braftide]", "values": [{"measurement": "IC50", "setting": "[6]", "value": "2490 to 4980", "unit": "nM"}, {"measurement": "IC50", "setting": "[7]", "value": "625 to 3340", "unit": "nM"}]}]}
